The structures appear in SMILES notation. Activity calls are given as the source filed them. No cut-off for these calls is given here.

One test relates to Staphylococcus aureus. The experiment in a line: Antibacterial activity against Staphylococcus aureus ATCC 11632 after 24 hrs by broth microdilution method. Format: functional. Put shortly:
(§1)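 Microwell broth dilution in brain heart infusion broth (nutrient broth adjusted to pH 7.0). Inoculum from 16 h cultures, adjusted to 0.5 McFarland (1.5 × 10⁸ CFU/mL). 10 µL compound (serial dilutions 20 down to 0.625 or 0.312 µM/mL) plus 10 µL culture added to 150 µL broth. Incubated 24 h at 37 °C. MIC95 is the lowest concentration with no turbidity. Ciprofloxacin reference; inoculum and broth controls.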

In a further test the test system is Salmonella typhi. Briefly: Antibacterial activity against Salmonella typhi ATCC 15499 after 24 hrs by broth microdilution method. Format: functional. Put shortly:
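Broth microdilution in brain heart infusion broth in microwells. Inoculum was prepared from 16 h cultures adjusted to the 0.5 McFarland standard (1.5 × 10⁸ CFU/mL). Compounds were serially diluted from 20 down to 0.625 µM/mL and added to the broth, followed by the bacterial culture. Plates were incubated 24 h at 37 °C, with optical density read. MIC95 was the lowest concentration giving no turbidity. Inoculum and broth controls were included.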

A further test has as its system Pseudomonas aeruginosa. The experiment in a line: Antibacterial activity against Pseudomonas aeruginosa ATCC 23564 after 24 hrs by broth microdilution method. Format: functional. The method in brief:
as §1

Another test deals with Escherichia coli. Briefly: Antibacterial activity against Escherichia coli ATCC 35218 after 24 hrs by broth microdilution method. It is filed as functional. Put shortly:
as §1

A further test has as its system Bacillus cereus. The experiment in a line: Antibacterial activity against Bacillus cereus MTCC 7350 after 24 hrs by broth microdilution method. Format: functional. Put shortly:
as §1

The next test concerns Providencia rettgeri. Briefly: Antibacterial activity against Providencia rettgeri DRDE after 24 hrs by broth microdilution method. Format: functional. Put shortly:
as §1

Test [1] concerns Aspergillus niger. Briefly: Antifungal activity against Aspergillus niger after 72 hrs by agar disk diffusion method. Format: functional. The method in brief:
(§2)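 Sterile filter-paper discs dipped in the acetone dilutions of compound (20–0.315 µM/mL), then dried to remove acetone. Sabouraud dextrose agar plates spread with 1 mL fungal culture. Discs placed aseptically; one drug-free disc served as growth control; fluconazole reference. Plates incubated upright 72 h at 28 °C. Zone of inhibition measured in mm with a scale.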

In test [2] the test system is Aspergillus fumigatus. The experiment in a line: Antifungal activity against Aspergillus fumigatus after 72 hrs by agar disk diffusion method. Format: functional. The method in brief:
as §2

Test [3] concerns Aspergillus flavus. The experiment in a line: Antifungal activity against Aspergillus flavus after 72 hrs by agar disk diffusion method. It is filed as functional. The method in brief: as §2
A short description of test [4]: Cytotoxicity against human L123 cells after 48 hrs by MTT assay. Format: cell-based. The method in brief:
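MTT assay. 2×10³ cells per well in MEM + 10% FBS, attached 24 h, then treated at 5, 10, 20, 50 and 100 µM/mL for 48 h; controls received medium with 0.2% DMSO. Duplicate treatments. Cells PBS-washed, given MTT (stock 1 mg/mL) for 4 h at 37 °C. Formazan dissolved in DMSO, read at 590 nm. IC50 is the concentration reducing viability by 50%.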

For test [5], the system named is Aspergillus flavus. The experiment in a line: Antifungal activity against Aspergillus flavus after 72 hrs by broth dilution method. It is filed as functional. Put shortly:
(§3)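 Compounds and fluconazole reference were dissolved in acetone at 120 µM/mL and serially diluted to 20–0.315 µM/mL. 10 µL compound plus 10 µL fungal culture broth added to 150 µL Sabouraud dextrose medium per well. Optical density recorded, then incubated 72 h at 28 °C. MIC95 taken from absence of turbidity. Acetone-at-same-dilution solvent control.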

Test [6] deals with Aspergillus fumigatus. Briefly: Antifungal activity against Aspergillus fumigatus after 72 hrs by broth dilution method. It is filed as functional. Put shortly:
as §3

Test [7] concerns Aspergillus niger. The experiment in a line: Antifungal activity against Aspergillus niger after 72 hrs by broth dilution method. It is filed as functional. The method in brief: as §3
The mark [8] stands for this setting: Salmonella enterica subsp. enterica serovar Typhi.

In the case of `COc1cc(/C=C/C(=O)C2=C(/C=C/c3ccc(O)c(OC)c3)N=C3Sc4ccccc4N3C2c2ccc(Cl)cc2)ccc1O` (stereo not drawn), the MIC95 entry in the test on Staphylococcus aureus, with Salmonella typhi (setting [8]), in the test on Providencia rettgeri, in the test with Aspergillus flavus [5], with Aspergillus fumigatus [6] and with Aspergillus niger [7] was “inactive” each time. The MIC95 in the test with Pseudomonas aeruginosa is recorded as 20 uM/ml; in the test on Escherichia coli, 10 uM/ml; in the test with Bacillus cereus, 5 uM/ml. Moreover, the “inhibition zone (IZ)” value with Aspergillus niger [1], with Aspergillus fumigatus [2] and in the test with Aspergillus flavus [3] was “inactive” each time. For the same compound, in [4], the IC50 is > 100 uM/ml.
Take `COc1cc(/C=C/C(=O)C2=C(/C=C/c3ccc(O)c(OC)c3)N=C3Sc4ccccc4N3C2c2ccccc2)ccc1O` (stereo not drawn): the MIC95 worked out at 20 uM/ml against Staphylococcus aureus; 20 uM/ml in the test on Salmonella typhi; 10 uM/ml against Pseudomonas aeruginosa; 5 uM/ml in the test with Bacillus cereus; 20 uM/ml against Providencia rettgeri. Also, the MIC95 result in the test on Escherichia coli, with Aspergillus flavus [5], in the test with Aspergillus fumigatus [6] and in the test with Aspergillus niger [7] was “inactive” throughout. In addition, the “inhibition zone (IZ)” value in the test on Aspergillus niger [1], in the test with Aspergillus fumigatus [2] and with Aspergillus flavus [3] was “inactive” each time. Further, in [4], the IC50 was > 100 uM/ml.
As to `COc1cc(/C=C/c2cc(/C=C/c3ccc(O)c(OC)c3)n(C(=O)c3ccncc3)n2)ccc1O`, the MIC95 was found to be 1.25 uM/ml in the test with Staphylococcus aureus; 5 uM/ml against Salmonella typhi; 1.25 uM/ml against Pseudomonas aeruginosa; 2.5 uM/ml with Escherichia coli; 2.5 uM/ml in the test on Aspergillus flavus [5]; 2.5 uM/ml against Aspergillus niger [7]. The MIC95 entry with Bacillus cereus, in the test on Providencia rettgeri and in the test with Aspergillus fumigatus [6] was “inactive” throughout. The results for the “inhibition zone (IZ)” value in the test on Aspergillus niger [1] and in the test on Aspergillus flavus [3] were 18 mm and 22 mm, respectively. For the same compound, in the test on Aspergillus fumigatus [2], the “inhibition zone (IZ)” value was “inactive”. Further, the IC50 in test [4] is > 100 uM/ml.
On to `COc1cc(/C=C/C(=O)C2=C(/C=C/c3ccc(O)c(OC)c3)N=C3Sc4ccccc4N3C2c2ccccc2O)ccc1O` (stereo not drawn), for which the MIC95 turned out to be 20 uM/ml with Staphylococcus aureus, 20 uM/ml against Pseudomonas aeruginosa and 5 uM/ml in the test on Bacillus cereus. The MIC95 entry in the test on Salmonella typhi (setting [8]), in the test on Escherichia coli, with Providencia rettgeri, in the test on Aspergillus flavus [5], in the test with Aspergillus fumigatus [6] and in the test on Aspergillus niger [7] was “inactive” throughout. In addition, the “inhibition zone (IZ)” value in the test with Aspergillus niger [1], in the test on Aspergillus fumigatus [2] and in the test with Aspergillus flavus [3] was “inactive” throughout. For the same compound, in test [4], the IC50 is 50 uM/ml.
As for `COc1cc(C=C(C(=O)/C=C/c2ccc(O)c(OC)c2)C(=O)/C=C/c2ccc(O)c(OC)c2)ccc1O`, the MIC95 with Staphylococcus aureus is reported as 2.5 uM/ml; with Salmonella typhi it was 5 uM/ml; against Pseudomonas aeruginosa, 2.5 uM/ml; in the test on Bacillus cereus, 1.25 uM/ml; with Providencia rettgeri it was 2.5 uM/ml; in the test on Aspergillus flavus [5], 1.25 uM/ml. Moreover, the MIC95 result in the test on Escherichia coli, in the test with Aspergillus fumigatus [6] and in the test with Aspergillus niger [7] was “inactive” each time. Moreover, the “inhibition zone (IZ)” value in the test with Aspergillus niger [1] and with Aspergillus fumigatus [2] was “inactive” in each case. Also, in the test with Aspergillus flavus [3], the “inhibition zone (IZ)” value worked out at 20 mm. The IC50 in test [4] is listed as > 100 uM/ml.
As for `COc1cc(/C=C/C(=O)C(=Cc2ccccc2O)C(=O)/C=C/c2ccc(O)c(OC)c2)ccc1O`, the MIC95 in the test with Staphylococcus aureus was 1.25 uM/ml; against Salmonella typhi, 5 uM/ml; against Pseudomonas aeruginosa, 1.25 uM/ml; in the test on Escherichia coli, 2.5 uM/ml; against Bacillus cereus, 1.25 uM/ml; against Providencia rettgeri, 1.25 uM/ml. Moreover, the MIC95 in the test with Aspergillus fumigatus [6] and against Aspergillus niger [7] was 2.5 uM/ml in each case. Moreover, the entries for the “inhibition zone (IZ)” value with Aspergillus niger [1] and in the test with Aspergillus fumigatus [2] were 17 mm and 20 mm, respectively. In addition, the “inhibition zone (IZ)” value in the test on Aspergillus flavus [3] was “inactive”. In [4], this compound displayed an IC50 of 50 uM/ml. The MIC95 result with Aspergillus flavus [5] is “inactive”.

The values are drawn from ChEMBL document CHEMBL2203144, “Synthesis and evaluation of antimicrobial activity of 4H-pyrimido[2,1-b]benzothiazole, pyrazole and benzylidene derivatives of curcumin” (Eur J Med Chem, 2012).
